Measurements: ChEMBL document CHEMBL3864129, “Polybrominated Diphenyl Ethers: Structure Determination and Trends in Antibacterial Activity” (J Nat Prod, 2016)
In brackets after ≈: the same amount, converted by molar mass.

Experiments:
Candida albicans = test: Antimicrobial activity against Candida albicans ATCC 28517 by CLSI M07-A9 method; format: functional
Procedure, shortened: (§1)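 Laboratory strains tested following CLSI guidelines. Each compound was run in duplicate in at least two independent experiments, and the MIC was recorded.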

Enterococcus faecium [1] = test: Antimicrobial activity against Enterococcus […] ATCC 51299 by CLSI M07-A9 method; format: functional; procedure, shortened: as §1
Escherichia coli = test: Antimicrobial activity against Escherichia coli ATCC 25922 by CLSI M07-A9 method; format: functional; procedure, shortened: as §1
Staphylococcus aureus [2] = test: Antimicrobial activity against Staphylococcus aureus ATCC 29213 by CLSI M07-A9 method; format: functional; procedure, shortened: as §1
[3] = Cytotoxicity against human HCT116 cells assessed as decrease in cell viability after 24 hrs by MTT assay; format: toxicity, cell-based, HCT-116
[4] = Cytotoxicity against African green monkey BSC1 cells assessed as decrease in cell viability after 24 hrs by MTT assay; format: toxicity, cell-based, Chlorocebus aethiops, BSC-1; conditions: for IC50: bsc-1; for IC50 at 24 h: African green monkey (Chlorocebus aethiops), BSC1 cells
Staphylococcus aureus [5] = test: Antimicrobial activity against Staphylococcus aureus ATCC 43300 by CLSI M07-A9 method; format: functional; procedure, shortened: as §1
Enterococcus faecium [6] = test: Antimicrobial activity against Enterococcus […] ATCC 29212 by CLSI M07-A9 method; format: functional; procedure, shortened: as §1
Pseudomonas aeruginosa = test: Antimicrobial activity against Pseudomonas aeruginosa ATCC 27853 by CLSI M07-A9 method; format: functional; procedure, shortened: as §1

## COc1cc(Br)c(Br)c(Br)c1Oc1cc(Br)cc(Br)c1OC
Candida albicans
  MIC: > 50 µg/mL
Enterococcus faecium [1]
  MIC: > 50 µg/mL
Escherichia coli
  MIC: > 50 µg/mL
Staphylococcus aureus [2]
  MIC: > 50 µg/mL
[3]
  MNTC at 24 h: 50 µg/mL
[4]
  IC50: > 50 µg/mL
Staphylococcus aureus [5]
  MIC: > 50 µg/mL
Enterococcus faecium [6]
  MIC: > 50 µg/mL
Pseudomonas aeruginosa
  MIC: > 50 µg/mL

## COc1c(Br)cc(Br)cc1Oc1c(Br)c(OC)c(Br)c(Br)c1OC
Candida albicans
  MIC: > 50 µg/mL
Enterococcus faecium [1]
  MIC: 13 µg/mL (≈ 19.9 µM)
Escherichia coli
  MIC: > 50 µg/mL
Staphylococcus aureus [2]
  MIC: 3.1 µg/mL (≈ 4.73 µM)
[3]
  MNTC at 24 h: 50 µg/mL
[4]
  IC50: > 50 µg/mL
Staphylococcus aureus [5]
  MIC: 3.1 µg/mL (≈ 4.73 µM)
Enterococcus faecium [6]
  MIC: 13 µg/mL (≈ 19.9 µM)
Pseudomonas aeruginosa
  MIC: > 50 µg/mL

## Oc1c(Br)cc(Br)cc1Oc1c(O)c(Br)cc(Br)c1Br
Candida albicans
  MIC: > 50 µg/mL
Enterococcus faecium [1]
  MIC: 3.1 µg/mL (≈ 5.2 µM)
Escherichia coli
  MIC: 100 µg/mL (≈ 168 µM)
Staphylococcus aureus [2]
  MIC: 1.6 µg/mL (≈ 2.68 µM)
[3]
  MNTC at 24 h: 50 µg/mL
[4]
  IC50: > 50 µg/mL
Staphylococcus aureus [5]
  MIC: 0.31 µg/mL (≈ 0.52 µM)
Enterococcus faecium [6]
  MIC: 3.1 µg/mL (≈ 5.2 µM)
Pseudomonas aeruginosa
  MIC: > 50 µg/mL

## Oc1ccccc1Oc1ccccc1O
Enterococcus faecium [1]
  MIC: > 50 µg/mL
Escherichia coli
  Activity: Non-Toxic
Staphylococcus aureus [2]
  MIC: 50 µg/mL (≈ 247 µM)
Staphylococcus aureus [5]
  MIC: 50 µg/mL (≈ 247 µM)
Enterococcus faecium [6]
  MIC: > 50 µg/mL

## Oc1cc(Br)c(Br)c(Br)c1Oc1cc(Br)cc(Br)c1O
Candida albicans
  MIC: > 50 µg/mL
Enterococcus faecium [1]
  MIC: 0.39 µg/mL (≈ 0.654 µM)
Escherichia coli
  MIC: 25 µg/mL (≈ 41.9 µM)
Staphylococcus aureus [2]
  MIC: 0.31 µg/mL (≈ 0.52 µM)
[3]
  MNTC at 24 h: 50 µg/mL
[4]
  IC50: > 50 µg/mL
Staphylococcus aureus [5]
  MIC: 0.078 µg/mL (≈ 0.131 µM)
Enterococcus faecium [6]
  MIC: 0.39 µg/mL (≈ 0.654 µM)

## COc1c(Br)cc(Br)cc1Oc1c(Br)cc(Br)c(Br)c1OC
Candida albicans
  MIC: > 50 µg/mL
Escherichia coli
  MIC: > 50 µg/mL
Staphylococcus aureus [2]
  MIC: > 50 µg/mL
[3]
  MNTC at 24 h: 50 µg/mL
[4]
  IC50: > 50 µg/mL
Staphylococcus aureus [5]
  MIC: > 50 µg/mL
Pseudomonas aeruginosa
  MIC: > 50 µg/mL

## GENTAMICIN
Pseudomonas aeruginosa
  MIC: 1 µg/mL

## COc1c(Br)cc(Br)cc1Oc1cc(Br)c(Br)c(Br)c1OC
Candida albicans
  MIC: > 50 µg/mL
Enterococcus faecium [1]
  MIC: > 50 µg/mL
Escherichia coli
  MIC: > 50 µg/mL
Staphylococcus aureus [2]
  MIC: > 50 µg/mL
[3]
  MNTC at 24 h: 50 µg/mL
[4]
  IC50 at 24 h: > 50 µg/mL
Staphylococcus aureus [5]
  MIC: > 50 µg/mL
Enterococcus faecium [6]
  MIC: > 50 µg/mL
Pseudomonas aeruginosa
  MIC: > 50 µg/mL

## Oc1c(Br)cc(Br)cc1Oc1ccc(Br)cc1Br
Enterococcus faecium [1]
  MIC: 0.8 µg/mL (≈ 1.59 µM)
Escherichia coli
  MIC: > 100 µg/mL
Staphylococcus aureus [2]
  MIC: 0.78 µg/mL (≈ 1.55 µM)
[4]
  IC50: 32 µg/mL (≈ 63.8 µM)
Staphylococcus aureus [5]
  MIC: 0.19 µg/mL (≈ 0.379 µM)
Enterococcus faecium [6]
  MIC: 0.8 µg/mL (≈ 1.59 µM)

## Oc1c(Oc2ccc(Br)cc2Br)cc(Br)c(Br)c1Br
Enterococcus faecium [1]
  MIC: 1.2 µg/mL (≈ 2.07 µM)
Escherichia coli
  MIC: > 100 µg/mL
Staphylococcus aureus [2]
  MIC: 3.7 µg/mL (≈ 6.37 µM)
[4]
  IC50: 15 µg/mL (≈ 25.8 µM)
Staphylococcus aureus [5]
  MIC: 0.4 µg/mL (≈ 0.689 µM)
Enterococcus faecium [6]
  MIC: 1.2 µg/mL (≈ 2.07 µM)

## COc1c(Br)c(Br)c(O)c(Oc2cc(Br)cc(Br)c2O)c1Br
Candida albicans
  MIC: > 50 µg/mL
Enterococcus faecium [1]
  MIC: 1.56 µg/mL (≈ 2.49 µM)
Escherichia coli
  MIC: > 50 µg/mL
Staphylococcus aureus [2]
  MIC: 0.78 µg/mL (≈ 1.24 µM)
[3]
  MNTC at 24 h: 50 µg/mL
[4]
  IC50: > 50 µg/mL
Staphylococcus aureus [5]
  MIC: 0.39 µg/mL (≈ 0.622 µM)
Enterococcus faecium [6]
  MIC: 3.1 µg/mL (≈ 4.95 µM)
Pseudomonas aeruginosa
  MIC: > 50 µg/mL

## Cc1onc(-c2ccccc2)c1C(=O)N[C@@H]1C(=O)N2[C@@H]1SC(C)(C)[C@@H]2C(=O)O [OXACILLIN]
Enterococcus faecium [1]
  MIC: 32 µg/mL (≈ 79.7 µM)
Staphylococcus aureus [2]
  MIC: 0.13 µg/mL (≈ 0.324 µM)
Staphylococcus aureus [5]
  MIC: > 32 µg/mL

## Oc1c(Br)c(Br)c(Br)c(Br)c1Oc1ccc(Br)cc1Br
Enterococcus faecium [1]
  MIC: 33 µg/mL (≈ 50 µM)
Escherichia coli
  MIC: > 100 µg/mL
Staphylococcus aureus [2]
  MIC: 1.6 µg/mL (≈ 2.43 µM)
[4]
  IC50: 29 µg/mL (≈ 44 µM)
Staphylococcus aureus [5]
  MIC: 0.8 µg/mL (≈ 1.21 µM)
Enterococcus faecium [6]
  MIC: 33 µg/mL (≈ 50 µM)

## Oc1cc(Br)cc(Br)c1O
Candida albicans
  MIC: > 50 µg/mL
Enterococcus faecium [1]
  MIC: 25 µg/mL (≈ 93.3 µM)
Escherichia coli
  MIC: > 100 µg/mL
Staphylococcus aureus [2]
  MIC: 100 µg/mL (≈ 373 µM)
[3]
  MNTC at 24 h: 50 µg/mL
[4]
  IC50: > 50 µg/mL
Staphylococcus aureus [5]
  MIC: > 50 µg/mL
Enterococcus faecium [6]
  MIC: 12.5 µg/mL (≈ 46.7 µM)
Pseudomonas aeruginosa
  MIC: > 50 µg/mL

## COc1c(Br)cc(Br)cc1Oc1ccc(Br)cc1Br
Enterococcus faecium [1]
  MIC: 11 µg/mL (≈ 21.3 µM)
Escherichia coli
  MIC: > 100 µg/mL
Staphylococcus aureus [2]
  MIC: 3.7 µg/mL (≈ 7.17 µM)
[4]
  IC50: 35 µg/mL (≈ 67.9 µM)
Staphylococcus aureus [5]
  MIC: 0.4 µg/mL (≈ 0.775 µM)
Enterococcus faecium [6]
  MIC: 11 µg/mL (≈ 21.3 µM)

## Oc1c(Br)cc(Br)cc1Oc1c(Br)cc(Br)c(Br)c1O
Candida albicans
  MIC: > 50 µg/mL
Enterococcus faecium [1]
  MIC: 0.78 µg/mL (≈ 1.31 µM)
Staphylococcus aureus [2]
  MIC: 0.78 µg/mL (≈ 1.31 µM)
[3]
  MNTC at 24 h: 50 µg/mL
[4]
  IC50: > 50 µg/mL
Staphylococcus aureus [5]
  MIC: 0.16 µg/mL (≈ 0.268 µM)
Enterococcus faecium [6]
  MIC: 1.6 µg/mL (≈ 2.68 µM)
Pseudomonas aeruginosa
  MIC: > 50 µg/mL

## Oc1c(Br)cc(Br)cc1Oc1c(O)c(Br)c(Br)c(Br)c1Br
Enterococcus faecium [1]
  MIC: 0.39 µg/mL (≈ 0.577 µM)
Staphylococcus aureus [2]
  MIC: 0.39 µg/mL (≈ 0.577 µM)
[3]
  MNTC at 24 h: 50 µg/mL
[4]
  IC50: > 50 µg/mL
Staphylococcus aureus [5]
  MIC: 0.16 µg/mL (≈ 0.237 µM)
Enterococcus faecium [6]
  MIC: 0.78 µg/mL (≈ 1.15 µM)

## Oc1cc(Br)c(Br)cc1Oc1ccc(Br)cc1Br
Enterococcus faecium [1]
  MIC: 0.4 µg/mL (≈ 0.797 µM)
Escherichia coli
  MIC: 12.5 µg/mL (≈ 24.9 µM)
Staphylococcus aureus [2]
  MIC: 0.14 µg/mL (≈ 0.279 µM)
[4]
  IC50: 8.8 µg/mL (≈ 17.5 µM)
Staphylococcus aureus [5]
  MIC: 0.015 µg/mL (≈ 0.0299 µM)
Enterococcus faecium [6]
  MIC: 0.4 µg/mL (≈ 0.797 µM)

## Oc1cc(Br)cc(Br)c1Oc1ccc(Br)cc1Br
Candida albicans
  MIC: > 50 µg/mL
Enterococcus faecium [1]
  MIC: 1.2 µg/mL (≈ 2.39 µM)
Escherichia coli
  MIC: 3.1 µg/mL (≈ 6.18 µM)
Staphylococcus aureus [2]
  MIC: 0.042 µg/mL (≈ 0.0837 µM)
[4]
  IC50: 7 µg/mL (≈ 13.9 µM)
Staphylococcus aureus [5]
  MIC: 0.08 µg/mL (≈ 0.159 µM)
Enterococcus faecium [6]
  MIC: 1.2 µg/mL (≈ 2.39 µM)
Pseudomonas aeruginosa
  MIC: > 50 µg/mL

## COc1c(Br)cc(Br)cc1Oc1c(Br)c(Br)cc(Br)c1OC
Candida albicans
  MIC: > 50 µg/mL
Enterococcus faecium [1]
  MIC: > 50 µg/mL
Escherichia coli
  MIC: > 50 µg/mL
Staphylococcus aureus [2]
  MIC: > 50 µg/mL
[3]
  MNTC at 24 h: 50 µg/mL
[4]
  IC50 at 24 h: > 50 µg/mL
Staphylococcus aureus [5]
  MIC: > 50 µg/mL
Enterococcus faecium [6]
  MIC: 50 µg/mL (≈ 80 µM)
Pseudomonas aeruginosa
  MIC: > 50 µg/mL

## C[C@@H]1[C@H](O)[C@@H](C)/C=C/C=C/C=C/C=C/C=C/C=C/C=C/[C@H](O[C@@H]2O[C@H](C)[C@@H](O)[C@H](N)[C@@H]2O)C[C@@H]2O[C@](O)(C[C@@H](O)C[C@@H](O)[C@H](O)CC[C@@H](O)C[C@@H](O)CC(=O)O[C@H]1C)C[C@H](O)[C@H]2C(=O)O [AMPHOTERICIN B]
Candida albicans
  MIC: < 7.8 µg/mL

## Oc1c(Br)cc(Br)cc1Oc1cc(Br)c(Br)c(Br)c1O
Candida albicans
  MIC: > 50 µg/mL
Enterococcus faecium [1]
  MIC: 0.78 µg/mL (≈ 1.31 µM)
Staphylococcus aureus [2]
  MIC: 0.31 µg/mL (≈ 0.52 µM)
[3]
  MNTC at 24 h: 50 µg/mL
[4]
  IC50: > 50 µg/mL
Staphylococcus aureus [5]
  MIC: 0.16 µg/mL (≈ 0.268 µM)
Enterococcus faecium [6]
  MIC: 1.6 µg/mL (≈ 2.68 µM)

## Oc1cc(Br)cc(Br)c1Oc1cc(Br)cc(Br)c1O
Candida albicans
  MIC: > 50 µg/mL
Enterococcus faecium [1]
  MIC: 1.6 µg/mL (≈ 3.09 µM)
Staphylococcus aureus [2]
  MIC: 1.6 µg/mL (≈ 3.09 µM)
[3]
  MNTC at 24 h: 50 µg/mL
[4]
  IC50: > 50 µg/mL
Staphylococcus aureus [5]
  MIC: 1.25 µg/mL (≈ 2.41 µM)
Enterococcus faecium [6]
  MIC: 3.1 µg/mL (≈ 5.99 µM)
Pseudomonas aeruginosa
  MIC: > 50 µg/mL
